{"data": "Measurements gathered from unrelated publications", "note": "Each line is one published result; the experiments were not run side by side."}
{"Compound": "COc1ccc2/c(=N/c3ccccc3NC(=O)[C@@H](N)C(C)(C)C)cc(-c3ccc4c(c3)OCCO4)oc2c1", "target or system": "NCI-H1975", "assay": "cell growth or viability, CCK-8", "setting": "1 µM", "quantity": "inhibition", "value": "4.59%"}
{"Compound": "CCCCn1cnc2ccc(-c3ccc(NC(=O)Nc4ccc(OC)cc4)nc3)cc2c1=O", "target or system": "NCI-H1975", "assay": "cell growth or viability, CCK-8", "setting": "72 h", "quantity": "IC50", "value": "> 10000 nM"}
{"Compound": "NCCCCC(=O)Nc1ccccc1/N=c1\\cc(-c2ccc3c(c2)OCO3)oc2ccccc12", "target or system": "NCI-H1975", "assay": "cell growth or viability, CCK-8", "setting": "1 µM", "quantity": "inhibition", "value": "-2.12%"}
{"Compound": "COc1cccc(NC(=O)Nc2nc3cc(-c4ccc5ncn(CCN6CCOCC6)c(=O)c5c4)ccc3s2)c1", "target or system": "NCI-H1975", "assay": "cell growth or viability, MTT", "setting": "72 h", "quantity": "IC50", "value": "> 20000 nM"}
{"Compound": "COc1ccc2/c(=N/c3ccccc3NC(=O)[C@@H](N)C(C)(C)C)cc(-c3ccc4c(c3)OCO4)oc2c1", "target or system": "NCI-H1975", "assay": "cell growth or viability, CCK-8", "setting": "1 µM", "quantity": "inhibition", "value": "9.4%"}
{"Compound": "CCCn1cnc2ccc(-c3ccc(NC(=O)CC(C)CC)nc3)cc2c1=O (stereo not drawn)", "target or system": "NCI-H1975", "assay": "cell growth or viability, CCK-8", "setting": "72 h", "quantity": "IC50", "value": "1350 nM"}
{"Compound": "O=C(Nc1nc2cc(-c3ccc4ncn(Cc5ccccc5)c(=O)c4c3)ccc2s1)c1ccccc1", "target or system": "NCI-H1975", "assay": "cell growth or viability, MTT", "setting": "72 h", "quantity": "IC50", "value": "> 20000 nM"}
{"Compound": "O=C(Nc1ccc(-c2ccc3ncn(Cc4ccccc4)c(=O)c3c2)cn1)C1CCCC1", "target or system": "NCI-H1975", "assay": "cell growth or viability, CCK-8", "setting": "72 h", "quantity": "IC50", "value": "> 10000 nM"}
{"Compound": "Nc1nc2c(ncn2COCCO)c(=O)[nH]1", "target or system": "Human alphaherpesvirus 2", "assay": "viral replication, inhibitor, qPCR", "test system": "BEAS-2B", "quantity": "IC50", "value": "160 nM"}
{"Compound": "O=C(Nc1nc2cc(-c3ccc4ncn(Cc5ccccc5)c(=O)c4c3)ccc2s1)NC1CCCCC1", "target or system": "NCI-H1975", "assay": "cell growth or viability, MTT", "setting": "72 h", "quantity": "IC50", "value": "> 20000 nM"}
{"Compound": "C[C@@H]1[C@H](O)[C@@H](C)/C=C/C=C/C=C/C=C/C=C/C=C/C=C/[C@H](O[C@@H]2O[C@H](C)[C@@H](O)[C@H](N)[C@@H]2O)C[C@@H]2O[C@](O)(C[C@@H](O)C[C@@H](O)[C@H](O)CC[C@@H](O)C[C@@H](O)CC(=O)O[C@H]1C)C[C@H](O)[C@H]2C(=O)O", "target or system": "Leishmania amazonensis", "assay": "parasite growth, MTT", "setting": "promastigote", "quantity": "IC50", "value": "280 nM"}
{"Compound": "CCCCn1cnc2ccc(-c3ccc(NC(=O)C4CCCCC4)nc3)cc2c1=O", "target or system": "NCI-H1975", "assay": "cell growth or viability, CCK-8", "setting": "72 h", "quantity": "IC50", "value": "1600 nM"}
{"Compound": "NCC(=O)Nc1ccccc1/N=c1\\cc(-c2ccc3c(c2)OCO3)oc2ccccc12", "target or system": "NCI-H1975", "assay": "cell growth or viability, CCK-8", "setting": "1 µM", "quantity": "inhibition", "value": "1.26%"}
{"Compound": "CCCCn1cnc2ccc(-c3ccc4sc(NC(=O)Nc5ccc(F)cc5)nc4c3)cc2c1=O", "target or system": "NCI-H1975", "assay": "cell growth or viability, MTT", "setting": "72 h", "quantity": "IC50", "value": "690 nM"}
{"Compound": "Cc1ccc(C(=O)Nc2ccc(-c3ccc4ncn(Cc5ccccc5)c(=O)c4c3)cn2)cc1", "target or system": "NCI-H1975", "assay": "cell growth or viability, CCK-8", "setting": "72 h", "quantity": "IC50", "value": "> 10000 nM"}
